Laboratory results reported in ChEMBL document CHEMBL1926548, “Synthesis and study of new paramagnetic resveratrol analogues” (Bioorg Med Chem, 2011).
The source made the active and inactive calls. The rule behind the calls is not given here.

Assays:
[1] = test system: RAW264.7; assay: Antiinflammatory activity in mouse RAW264.7 cells assessed as inhibition of LPS-induced ROS production after 24 hrs using DCFH-DA by fluorescent microplate reader; format: functional, cell-based
Method in brief: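 Cells seeded 5*10^4/well and kept overnight at 37 °C, 5% CO2 in DMEM with 10% heat-inactivated FCS and L-glutamine. Fresh medium, then LPS (E. coli 0127:B8, 100 ng/mL) with or without compound (12.5–100 µM) for 24 h. C400 (2 µg/mL) added for a further 2 h. Fluorescence read at ex 485/em 555 nm. Reported as % of LPS-only mean. n = 6, three repeats.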

[2] = test system: RAW264.7; assay: Antiinflammatory activity in mouse RAW264.7 cells assessed as inhibition of LPS-induced TNF-alpha production at 50 uM after 1.5 hrs by ELISA; format: functional, cell-based
Method in brief: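 Cells seeded 2*10^5/well and cultured overnight as above. Fresh medium, then LPS (100 ng/mL) alone or with compound for 1.5 h. TNFα in medium measured with a mouse TNFα ELISA kit, read at 450 nm. Reported as % of LPS-only mean. n = 3, three repeats. Groups compared at p<0.05.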

[3] = test system: RAW264.7; assay: Antiinflammatory activity in mouse RAW264.7 cells assessed as inhibition of LPS-induced nitrite production after 24 hrs by Griess method; format: functional, cell-based
Method in brief: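 Seeding, medium, overnight culture and treatment as for ROS: LPS 100 ng/mL plus compound at 12.5–100 µM for 24 h. Culture medium mixed with an equal volume of Griess reagent (1% sulphanilamide, 0.1% naphthylethylenediamide, 5% phosphoric acid). Absorbance read at 550 nm and expressed as % of LPS-only mean. n = 6, three repeats.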

[4] = Antioxidant activity in ethyl alcohol assessed as trolox equivalents of ABTS radical scavenging activity after 6 mins by TEAC assay; format: functional
Method in brief: (§1)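 ABTS (7 mM in water) reacted with 2.45 mM persulfate (final) for 12–16 h in the dark at room temperature. Diluted in ethanol or 0.05 M PBS pH 7.4 to A734 0.70 ± 0.02. Compound added at 2.5–12.5 µM, read at 734 nm after 6 min at 25 °C. TEAC = slope of % inhibition vs concentration divided by Trolox slope. Three independent experiments.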

[5] = Antioxidant activity in 0.05 M phosphate buffered saline assessed as trolox equivalents of ABTS radical scavenging activity after 6 mins by TEAC assay; format: functional; method in brief: as §1

Row | SMILES | inhibition [1] | inhibition [2] | inhibition [3] | Ratio [4] | Ratio [5]
1 | CC1(C)C=C(/C=C/C2=CC(C)(C)N([O])C(C)(C)C2)CC(C)(C)N1[O] | Dose-dependent effect | Active | Dose-dependent effect | 0.22 | 
2 | COc1ccc(/C=C/c2cc(OC)cc(OC)c2)cc1 |  |  |  | 0.04 | 
3 | CC1(C)C=C(/C=C/C2=CC(C)(C)N(O)C(C)(C)C2)CC(C)(C)N1O |  |  |  |  | 0.37
4 | COc1cc(OC)cc(C2=C(c3cc(OC)cc(OC)c3)C(C)(C)NC2(C)C)c1 | Dose-dependent effect | Active | Dose-dependent effect |  | 
5 | CC1(C)C=C(/C=C/c2cc(O)cc(O)c2)CC(C)(C)N1[O] | Dose-dependent effect | Active | Dose-dependent effect | 0.92 | 
6 | COc1cc(/C=C/C2=CC(C)(C)N([O])C(C)(C)C2)cc(OC)c1 | Dose-dependent effect |  | Dose-dependent effect | 0.2 | 
7 | CC1(C)c2ccc(/C=C/c3cc(O)cc(O)c3)cc2C(C)(C)N1O |  |  |  |  | 0.67
8 | CC1(C)c2ccc(/C=C/c3cc(O)cc(O)c3)cc2C(C)(C)N1[O] | Dose-dependent effect | Active | Dose-dependent effect | 0.98 | 
9 | COc1cc(/C=C/C2=CC(C)(C)N(O)C(C)(C)C2)cc(OC)c1 |  |  |  |  | 0.28
10 | Oc1ccc(/C=C/c2cc(O)cc(O)c2)cc1 | Dose-dependent effect | Active | Dose-dependent effect | 1 | 1.3
11 | COc1cc(/C=C/C2=CC(C)(C)NC(C)(C)C2)cc(OC)c1 | Dose-dependent effect | Active | Dose-dependent effect | 0.32 | 0.02
12 | CC1(C)C(c2ccc(O)cc2)=C(c2cc(O)cc(O)c2)C(C)(C)N1[O] | Dose-dependent effect | inactive | Dose-dependent effect | 1.02 | 
13 | CC1(C)C=C(/C=C/c2cc(O)cc(O)c2)CC(C)(C)N1O |  |  |  |  | 0.62
